Data on 54 compounds can be found in ChEMBL document CHEMBL2057156, “Synthesis and biological evaluation of the first dual tyrosyl-DNA phosphodiesterase I (Tdp1)-topoisomerase I (Top1) inhibitors” (J Med Chem, 2012).

Experiment [1] has as its target T1, DNA topoisomerase 1 (Homo sapiens) (UniProt P11387).
T1 sequence (whole entry): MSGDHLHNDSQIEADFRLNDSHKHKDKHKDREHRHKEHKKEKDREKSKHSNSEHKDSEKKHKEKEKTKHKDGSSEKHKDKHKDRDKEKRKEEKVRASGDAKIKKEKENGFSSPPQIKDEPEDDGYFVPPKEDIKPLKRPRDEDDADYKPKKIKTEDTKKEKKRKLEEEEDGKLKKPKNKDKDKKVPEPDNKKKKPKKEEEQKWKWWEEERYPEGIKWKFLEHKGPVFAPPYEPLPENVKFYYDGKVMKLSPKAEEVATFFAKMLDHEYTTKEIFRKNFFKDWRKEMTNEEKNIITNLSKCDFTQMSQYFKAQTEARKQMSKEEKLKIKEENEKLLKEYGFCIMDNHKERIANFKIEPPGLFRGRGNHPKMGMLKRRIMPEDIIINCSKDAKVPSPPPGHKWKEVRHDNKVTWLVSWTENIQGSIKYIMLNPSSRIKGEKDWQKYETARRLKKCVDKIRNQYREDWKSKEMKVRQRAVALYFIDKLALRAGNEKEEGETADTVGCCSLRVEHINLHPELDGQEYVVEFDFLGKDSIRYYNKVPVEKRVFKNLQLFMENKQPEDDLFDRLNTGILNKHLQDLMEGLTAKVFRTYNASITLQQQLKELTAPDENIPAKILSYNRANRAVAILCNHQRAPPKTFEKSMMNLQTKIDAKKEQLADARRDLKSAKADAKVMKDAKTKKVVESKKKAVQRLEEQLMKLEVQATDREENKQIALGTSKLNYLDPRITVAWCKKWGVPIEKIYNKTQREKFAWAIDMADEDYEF
Put plainly: Inhibition of human recombinant Top1-mediated DNA cleavage by polyacrylamide gel electrophoresis relative to camptothecin. Details: concentration or dose not given beside the values. The method in brief:
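Baculovirus-purified human recombinant Top1 was incubated for 20 min at 25 °C, with compounds at various concentrations, with about 2 nM of a 117-bp oligonucleotide 3′-end-labeled with [α-³²P]dGTP. Reactions were stopped with 0.5% SDS and run on 20% denaturing PAGE. Cleavage bands were phosphorimaged and graded semiquantitatively against 1 μM camptothecin.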

Experiment [2] addresses Tyrosyl-DNA phosphodiesterase 1 (Homo sapiens, UniProt Q9NUW8). Put plainly: Inhibition of human recombinant Tdp1 using 5'-[32P]-labeled single-stranded DNA oligonucleotide containing 3'-phosphotyrosine as substrate assessed as prevention of generation of oligonucleotide with free 3'-phosphate after 15 mins by PAGE analysis.

Calls of active or inactive are those of the source. The rule behind the calls is not given here. Some results are limits rather than exact numbers.

Sequence of Tyrosyl-DNA phosphodiesterase 1 (Q9NUW8 whole entry): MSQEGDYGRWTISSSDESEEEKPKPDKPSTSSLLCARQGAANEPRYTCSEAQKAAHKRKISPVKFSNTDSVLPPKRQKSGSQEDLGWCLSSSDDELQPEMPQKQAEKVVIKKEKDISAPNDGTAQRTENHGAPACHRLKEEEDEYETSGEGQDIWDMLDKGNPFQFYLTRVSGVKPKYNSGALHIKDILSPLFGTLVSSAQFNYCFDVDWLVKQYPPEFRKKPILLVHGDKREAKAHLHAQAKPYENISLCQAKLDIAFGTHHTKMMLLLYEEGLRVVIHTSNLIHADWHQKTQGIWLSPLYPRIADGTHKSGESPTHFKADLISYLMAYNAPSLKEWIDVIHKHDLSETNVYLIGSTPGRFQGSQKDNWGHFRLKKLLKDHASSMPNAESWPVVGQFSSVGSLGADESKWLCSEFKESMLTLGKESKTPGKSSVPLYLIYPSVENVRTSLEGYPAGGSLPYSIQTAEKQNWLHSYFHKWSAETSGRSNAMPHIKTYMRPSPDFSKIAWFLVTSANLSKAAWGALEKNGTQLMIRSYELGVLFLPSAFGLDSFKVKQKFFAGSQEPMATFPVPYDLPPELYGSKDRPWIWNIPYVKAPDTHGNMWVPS

Turning to `O=C1c2ccccc2-c2c1c1ccccc1c(=O)n2CCCCCCCNS(=O)(=O)c1ccc(Br)cc1`, in experiment [1], the inhibition (commonly how much of the control response was suppressed) is “inactive”. Further, in experiment [2], the half-maximal inhibitory concentration (IC50) (as a rule, the midpoint of a concentration-inhibition curve) was more than 111 µM.

Regarding `O=C1c2ccccc2-c2c1c1ccccc1c(=O)n2CCCCCCCCCNS(=O)(=O)c1ccccc1`, the inhibition entry in experiment [1] was “inactive”. Also, the IC50 in experiment [2] is more than 111 µM.

For `O=C1c2ccccc2-c2c1c1ccccc1c(=O)n2CCCCCNS(=O)(=O)c1ccc(Br)cc1`, the inhibition entry in experiment [1] is “inactive”. In addition, in experiment [2], the IC50 is more than 111 µM.

On to `O=C1c2ccccc2-c2c1c1ccccc1c(=O)n2CCCCCCCCCNS(=O)(=O)c1ccc(Br)cc1`, for which the inhibition entry in experiment [1] was “inactive”. The IC50 in experiment [2] was more than 111 µM.

Regarding `O=C1c2ccccc2-c2c1c1ccccc1c(=O)n2CCCCCCCCCCCCn1c2c(c3ccccc3c1=O)C(=O)c1ccccc1-2`, in experiment [2], the IC50 was more than 111 µM.

Take `O=C1c2ccccc2-c2c1c1ccccc1c(=O)n2CCCCCCNS(=O)(=O)c1ccccc1`: the inhibition result in experiment [1] is “inactive”. Besides, the IC50 in experiment [2] was more than 111 µM.

As to `CS(=O)(=O)NCCCCn1c2c(c3ccccc3c1=O)C(=O)c1ccccc1-2`, the inhibition entry in experiment [1] was “inactive”. Moreover, in experiment [2], the half-maximal inhibitory concentration (IC50) is more than 111 µM.

With `Cc1ccc(S(=O)(=O)NCCCCCCCCCCCCn2c3c(c4ccccc4c2=O)C(=O)c2ccccc2-3)cc1`, in experiment [1], the inhibition entry was “inactive”. For the same compound, the IC50 in experiment [2] is more than 111 µM.

`O=C1c2ccccc2-c2c1c1ccccc1c(=O)n2CCCCNS(=O)(=O)c1ccc(Br)cc1`: the inhibition result in experiment [1] is “inactive”. The IC50 in experiment [2] is more than 111 µM.

For `O=C1c2ccccc2-c2c1c1ccccc1c(=O)n2CCCO`, the IC50 in experiment [2] is more than 111 µM.

`Cc1ccc(S(=O)(=O)OCCCn2c3c(c4ccccc4c2=O)C(=O)c2ccccc2-3)cc1`: the IC50 in experiment [2] was more than 111 µM.

As for `O=C1c2ccccc2-c2c1c1ccccc1c(=O)n2CCCNS(=O)(=O)c1ccccc1`, the inhibition entry in experiment [1] is “inactive”. Besides, the IC50 in experiment [2] was more than 111 µM.

Consider `O=C1c2ccccc2-c2c1c1ccccc1c(=O)n2CCCCCNS(=O)(=O)c1ccccc1`, for which, in experiment [1], the inhibition result was “inactive”. The IC50 in experiment [2] is more than 111 µM.

As to `Cc1ccc(S(=O)(=O)OCCCCCn2c3c(c4ccccc4c2=O)C(=O)c2ccccc2-3)cc1`, in experiment [2], the half-inhibitory concentration (IC50) was more than 111 µM.

`CS(=O)(=O)NCCn1c2c(c3ccccc3c1=O)C(=O)c1ccccc1-2`: the inhibition entry in experiment [1] is “inactive”. The IC50 in experiment [2] was more than 111 µM.

Regarding `O=C1c2ccccc2-c2c1c1ccccc1c(=O)n2CCCCCCCCNS(=O)(=O)c1ccccc1`, the inhibition result in experiment [1] is “inactive”. Besides, in experiment [2], the IC50 was more than 111 µM.

For `Cc1ccc(S(=O)(=O)NCCCCn2c3c(c4ccccc4c2=O)C(=O)c2ccccc2-3)cc1`, the inhibition entry in experiment [1] was “inactive”. Moreover, the concentration for half-maximal inhibition (IC50) in experiment [2] is more than 111 µM.

On to `Cc1ccc(S(=O)(=O)OCCCCn2c3c(c4ccccc4c2=O)C(=O)c2ccccc2-3)cc1`, for which the IC50 in experiment [2] was more than 111 µM.

Consider `O=C1c2ccccc2-c2c1c1ccccc1c(=O)n2CCCCNS(=O)(=O)c1ccccc1`, for which, in experiment [1], the inhibition result is “inactive”. Further, the IC50 in experiment [2] was more than 111 µM.

As for `CS(=O)(=O)NCCCCCCCCCCn1c2c(c3ccccc3c1=O)C(=O)c1ccccc1-2`, in experiment [1], the inhibition entry is “inactive”. The half-inhibitory concentration (IC50) in experiment [2] was more than 111 µM.

Turning to `Cc1ccc(S(=O)(=O)NCCCCCCCn2c3c(c4ccccc4c2=O)C(=O)c2ccccc2-3)cc1`, the inhibition entry in experiment [1] is “inactive”. Further, the IC50 in experiment [2] was more than 111 µM.

In the case of `Cc1ccc(S(=O)(=O)NCCCCCCCCn2c3c(c4ccccc4c2=O)C(=O)c2ccccc2-3)cc1`, the inhibition entry in experiment [1] is “inactive”. Besides, the IC50 in experiment [2] was more than 111 µM.

As to `O=C1c2ccccc2-c2c1c1ccccc1c(=O)n2CCCCCCCCCCCNS(=O)(=O)c1ccccc1`, in experiment [1], the inhibition result is “inactive”. For the same compound, the IC50 in experiment [2] was more than 111 µM.

With `CS(=O)(=O)NCCCCCCCCCCCn1c2c(c3ccccc3c1=O)C(=O)c1ccccc1-2`, in experiment [1], the inhibition entry is “inactive”. Moreover, the IC50 in experiment [2] is more than 111 µM.

Consider `CS(=O)(=O)NCCCCCCCn1c2c(c3ccccc3c1=O)C(=O)c1ccccc1-2`, for which the inhibition entry in experiment [1] is “inactive”. Also, the IC50 in experiment [2] is more than 111 µM.

In the case of `O=C1c2ccccc2-c2c1c1ccccc1c(=O)n2CCCCCCCCNS(=O)(=O)c1ccc(Br)cc1`, in experiment [1], the inhibition entry is “inactive”. Moreover, in experiment [2], the IC50 was more than 111 µM.

Take `Cc1ccc(S(=O)(=O)OCCCCCCCn2c3c(c4ccccc4c2=O)C(=O)c2ccccc2-3)cc1`: the IC50 in experiment [2] was more than 111 µM.

In the case of `O=C1c2ccccc2-c2c1c1ccccc1c(=O)n2CCCCCCCCCCNS(=O)(=O)c1ccc(Br)cc1`, in experiment [1], the inhibition result was “inactive”. Further, the IC50 in experiment [2] was more than 111 µM.

For `Cc1ccc(S(=O)(=O)NCCCCCCCCCCn2c3c(c4ccccc4c2=O)C(=O)c2ccccc2-3)cc1`, the inhibition result in experiment [1] was “inactive”. The IC50 in experiment [2] was more than 111 µM.

In the case of `O=C1c2ccccc2-c2c1c1ccccc1c(=O)n2CCCCCCCCCCn1c2c(c3ccccc3c1=O)C(=O)c1ccccc1-2`, the IC50 in experiment [2] was more than 111 µM.

For `CS(=O)(=O)NCCCCCCn1c2c(c3ccccc3c1=O)C(=O)c1ccccc1-2`, in experiment [1], the inhibition result is “inactive”. The IC50 in experiment [2] is more than 111 µM.

With `O=C1c2ccccc2-c2c1c1ccccc1c(=O)n2CCNS(=O)(=O)c1ccc(Br)cc1`, the inhibition entry in experiment [1] was “inactive”. Besides, the half-maximal inhibitory concentration (IC50) in experiment [2] was more than 111 µM.

`CS(=O)(=O)NCCCCCCCCn1c2c(c3ccccc3c1=O)C(=O)c1ccccc1-2`: the inhibition entry in experiment [1] was “inactive”. For the same compound, in experiment [2], the IC50 is more than 111 µM.

Regarding `Cc1ccc(S(=O)(=O)NCCCn2c3c(c4ccccc4c2=O)C(=O)c2ccccc2-3)cc1`, in experiment [1], the inhibition result was “inactive”. In addition, the IC50 in experiment [2] is more than 111 µM.

For `O=C1c2ccccc2-c2c1c1ccccc1c(=O)n2CCCCCCCCCCCCNS(=O)(=O)c1ccc(Br)cc1`, in experiment [1], the inhibition entry was “inactive”. The IC50 in experiment [2] is more than 111 µM.

As for `CS(=O)(=O)NCCCCCn1c2c(c3ccccc3c1=O)C(=O)c1ccccc1-2`, in experiment [1], the inhibition result was “inactive”. The IC50 in experiment [2] is more than 111 µM.

On to `O=C1c2ccccc2-c2c1c1ccccc1c(=O)n2CCO`, for which, in experiment [2], the IC50 was more than 111 µM.

As for `CS(=O)(=O)NCCCCCCCCCCCCn1c2c(c3ccccc3c1=O)C(=O)c1ccccc1-2`, in experiment [1], the inhibition entry is “inactive”. Moreover, the IC50 in experiment [2] was more than 111 µM.

For the compound `Cc1ccc(S(=O)(=O)OCCCCCCn2c3c(c4ccccc4c2=O)C(=O)c2ccccc2-3)cc1`, the IC50 in experiment [2] was more than 111 µM.

As to `O=C1c2ccccc2-c2c1c1ccccc1c(=O)n2CCCCCO`, the IC50 in experiment [2] was more than 111 µM.

`O=C1c2ccccc2-c2c1c1ccccc1c(=O)n2CCCCCCCCCCCNS(=O)(=O)c1ccc(Br)cc1`: in experiment [1], the inhibition entry is “inactive”. Moreover, in experiment [2], the IC50 is more than 111 µM.

`O=C1c2ccccc2-c2c1c1ccccc1c(=O)n2CCCCCCCCCCCn1c2c(c3ccccc3c1=O)C(=O)c1ccccc1-2`: the half-inhibitory concentration (IC50) in experiment [2] is more than 111 µM.

Turning to `O=C1c2ccccc2-c2c1c1ccccc1c(=O)n2CCCCCCCCCCNS(=O)(=O)c1ccccc1`, the inhibition result in experiment [1] is “inactive”. Also, the 50% inhibitory concentration (IC50) in experiment [2] was more than 111 µM.

For the compound `O=C1c2ccccc2-c2c1c1ccccc1c(=O)n2CCCCCCNS(=O)(=O)c1ccc(Br)cc1`, the inhibition entry in experiment [1] was “inactive”. The IC50 in experiment [2] was more than 111 µM.

In the case of `Cc1ccc(S(=O)(=O)NCCCCCCn2c3c(c4ccccc4c2=O)C(=O)c2ccccc2-3)cc1`, the inhibition entry in experiment [1] was “inactive”. Also, the IC50 in experiment [2] was more than 111 µM.

On to `Cc1ccc(S(=O)(=O)NCCn2c3c(c4ccccc4c2=O)C(=O)c2ccccc2-3)cc1`, for which, in experiment [1], the inhibition entry was “inactive”. Moreover, the IC50 in experiment [2] is more than 111 µM.

Turning to `O=C1c2ccccc2-c2c1c1ccccc1c(=O)n2CCCCO`, the half-inhibitory concentration (IC50) in experiment [2] was more than 111 µM.

Regarding `Cc1ccc(S(=O)(=O)NCCCCCn2c3c(c4ccccc4c2=O)C(=O)c2ccccc2-3)cc1`, the inhibition entry in experiment [1] was “inactive”. The IC50 in experiment [2] was more than 111 µM.

Consider `Cc1ccc(S(=O)(=O)NCCCCCCCCCn2c3c(c4ccccc4c2=O)C(=O)c2ccccc2-3)cc1`, for which, in experiment [1], the inhibition result is “inactive”. Moreover, the IC50 in experiment [2] is more than 111 µM.

`O=C1c2ccccc2-c2c1c1ccccc1c(=O)n2CCCCCCCNS(=O)(=O)c1ccccc1`: the inhibition entry in experiment [1] was “inactive”. Moreover, in experiment [2], the IC50 is more than 111 µM.

In the case of `CS(=O)(=O)NCCCCCCCCCn1c2c(c3ccccc3c1=O)C(=O)c1ccccc1-2`, in experiment [1], the inhibition entry was “inactive”. In addition, the IC50 in experiment [2] was more than 111 µM.

Turning to `O=C1c2ccccc2-c2c1c1ccccc1c(=O)n2CCNS(=O)(=O)c1ccccc1`, the inhibition entry in experiment [1] is “inactive”. For the same compound, the IC50 in experiment [2] was more than 111 µM.

As to `O=C1c2ccccc2-c2c1c1ccccc1c(=O)n2CCCNCCCNCCCn1c2c(c3ccccc3c1=O)C(=O)c1ccccc1-2`, the inhibition in experiment [1] (concentration not given here) worked out at 100%. For the same compound, the half-maximal inhibitory concentration (IC50) in experiment [2] turned out to be 1.52 µM.

For the compound `CS(=O)(=O)NCCCn1c2c(c3ccccc3c1=O)C(=O)c1ccccc1-2`, in experiment [1], the inhibition entry was “inactive”. Also, the IC50 in experiment [2] is more than 111 µM.
